“And” between values parts separate entries of the source, which are not always exact repeats. Equal values may be shown once. The source made the active and inactive calls. No cut-off for these calls is given here.
Legend:
[1] = Displacement of [3H]methyllycaconitine from chimeric alpha7nAChR Y195A mutant/5HT3A receptor in tsA201 cells; format: cell-based, Homo sapiens
Procedure, shortened: (§1)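 tsA-201 cells transiently transfected with 4 µg WT or mutant α7/5-HT3A chimera and assayed 2 days later. Membranes washed twice at 50000g in 50 mM Tris-HCl pH 7.2. Incubated with 0.5 nM [3H]MLA and compound for 2.5 h at room temperature with shaking; nonspecific binding with 5 mM (S)-nicotine. PEI-soaked GF/C filtration, scintillation counting. Ki derived; duplicate, 3–7 experiments.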

[2] = Displacement of [3H]methyllycaconitine from chimeric alpha7nAChR R79A mutant/5HT3A receptor R79A mutant in tsA201 cells; format: cell-based, Homo sapiens; procedure, shortened: as §1
[3] = molecular target: T1, Neuronal acetylcholine receptor subunit alpha-7 (Homo sapiens, UniProt P36544); assay: Displacement of [3H]methyllycaconitine from chimeric alpha7nAChR/5HT3A in tsA201 cells; format: cell-based
Target sequence in this assay (P36544 23-502 limits assumed): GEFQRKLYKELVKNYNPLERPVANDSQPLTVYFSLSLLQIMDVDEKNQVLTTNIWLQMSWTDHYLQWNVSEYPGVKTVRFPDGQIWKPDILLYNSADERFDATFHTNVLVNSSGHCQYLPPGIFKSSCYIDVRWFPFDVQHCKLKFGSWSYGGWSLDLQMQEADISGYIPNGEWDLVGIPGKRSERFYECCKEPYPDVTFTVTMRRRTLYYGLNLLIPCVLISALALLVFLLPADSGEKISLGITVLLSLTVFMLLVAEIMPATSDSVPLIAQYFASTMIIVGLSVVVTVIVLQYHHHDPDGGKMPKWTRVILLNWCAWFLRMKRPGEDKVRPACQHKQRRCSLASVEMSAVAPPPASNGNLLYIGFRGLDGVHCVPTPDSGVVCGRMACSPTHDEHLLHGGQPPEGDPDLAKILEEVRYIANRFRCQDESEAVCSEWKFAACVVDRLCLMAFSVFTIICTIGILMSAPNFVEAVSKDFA

[4] = molecular target: T1, Neuronal acetylcholine receptor subunit alpha-7; assay: Displacement of [3H]methyllycaconitine from alpha7 nAChR in tsA201 cells co-expressed with Ric3; format: cell-based
Target sequence in this assay (P36544 whole entry): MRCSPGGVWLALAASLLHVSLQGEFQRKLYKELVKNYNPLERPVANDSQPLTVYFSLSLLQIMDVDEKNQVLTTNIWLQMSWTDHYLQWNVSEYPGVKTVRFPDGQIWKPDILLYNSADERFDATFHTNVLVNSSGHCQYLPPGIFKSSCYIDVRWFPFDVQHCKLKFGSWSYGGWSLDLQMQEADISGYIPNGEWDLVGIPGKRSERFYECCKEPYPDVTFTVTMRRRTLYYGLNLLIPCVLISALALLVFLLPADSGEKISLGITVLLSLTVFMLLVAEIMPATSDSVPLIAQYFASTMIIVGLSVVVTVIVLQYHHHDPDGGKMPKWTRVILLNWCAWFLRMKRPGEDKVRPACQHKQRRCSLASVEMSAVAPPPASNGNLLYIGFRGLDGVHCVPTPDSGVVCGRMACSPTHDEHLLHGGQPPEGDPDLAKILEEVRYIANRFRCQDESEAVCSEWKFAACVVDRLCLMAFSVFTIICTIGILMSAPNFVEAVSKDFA

[5] = Displacement of [3H]methyllycaconitine from chimeric alpha-7nAChR K145R mutant /5HT3A receptor in tsA201 cells; format: cell-based, Homo sapiens; procedure, shortened: as §1
[6] = molecular target: T2, Neuronal acetylcholine receptor; alpha3/beta4 (Rattus norvegicus, UniProt P04757+P12392); assay: Displacement of [3H]epibatidine from recombinant rat alpha-3-beta-4 nAChr in HEK293 cell line; format: cell-based
T2 sequence (P04757 whole entry): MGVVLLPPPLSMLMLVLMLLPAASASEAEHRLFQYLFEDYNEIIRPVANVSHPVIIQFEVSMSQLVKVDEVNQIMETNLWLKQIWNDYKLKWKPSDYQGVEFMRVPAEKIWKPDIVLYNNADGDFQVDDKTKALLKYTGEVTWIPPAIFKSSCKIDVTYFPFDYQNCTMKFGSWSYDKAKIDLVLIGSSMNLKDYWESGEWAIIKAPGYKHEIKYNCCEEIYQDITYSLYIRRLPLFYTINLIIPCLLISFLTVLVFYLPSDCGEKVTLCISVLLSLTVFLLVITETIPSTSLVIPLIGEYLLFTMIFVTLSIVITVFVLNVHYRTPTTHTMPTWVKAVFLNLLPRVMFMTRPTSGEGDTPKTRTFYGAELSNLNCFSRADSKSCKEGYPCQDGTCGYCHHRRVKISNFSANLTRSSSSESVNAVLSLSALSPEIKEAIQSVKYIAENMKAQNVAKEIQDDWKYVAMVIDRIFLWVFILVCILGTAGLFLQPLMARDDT
T2 sequence (P12392 whole entry): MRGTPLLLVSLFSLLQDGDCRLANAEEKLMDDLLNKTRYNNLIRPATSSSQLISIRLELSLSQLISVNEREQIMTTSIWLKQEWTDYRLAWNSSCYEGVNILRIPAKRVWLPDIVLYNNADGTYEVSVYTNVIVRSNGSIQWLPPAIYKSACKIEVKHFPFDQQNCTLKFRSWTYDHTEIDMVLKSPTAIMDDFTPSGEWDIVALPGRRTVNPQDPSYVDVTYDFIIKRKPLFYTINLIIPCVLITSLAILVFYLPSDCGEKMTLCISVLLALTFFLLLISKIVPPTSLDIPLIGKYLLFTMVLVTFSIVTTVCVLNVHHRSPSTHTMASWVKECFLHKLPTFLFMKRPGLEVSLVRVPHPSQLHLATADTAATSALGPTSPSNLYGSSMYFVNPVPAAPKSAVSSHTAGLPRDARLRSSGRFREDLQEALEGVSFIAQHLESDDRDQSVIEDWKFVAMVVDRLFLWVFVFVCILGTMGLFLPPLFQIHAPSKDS

[7] = molecular target: T1, Neuronal acetylcholine receptor subunit alpha-7
Target sequence in this assay (P36544 whole entry): as the sequence (P36544 whole entry) above

[8] = Antagonist activity at human alpha7nAChR Y93A mutant co-expressed with human Ric3 in tsA201 cells by FMP assay; format: functional, cell-based
[9] = Displacement of [3H]methyllycaconitine from chimeric alpha-7nAChR N107A mutant/5HT3A receptor in tsA201 cells; format: cell-based, Homo sapiens; procedure, shortened: as §1
[10] = molecular target: Neuronal acetylcholine receptor; alpha4/beta2 (Rattus norvegicus, UniProt P09483+P12390); assay: Displacement of [3H]epibatidine from rat recombinant alpha-4-beta-2 nAChR in HEK293 cell line; format: cell-based
Neuronal acetylcholine receptor; alpha4/beta2, sequence (P09483 whole entry): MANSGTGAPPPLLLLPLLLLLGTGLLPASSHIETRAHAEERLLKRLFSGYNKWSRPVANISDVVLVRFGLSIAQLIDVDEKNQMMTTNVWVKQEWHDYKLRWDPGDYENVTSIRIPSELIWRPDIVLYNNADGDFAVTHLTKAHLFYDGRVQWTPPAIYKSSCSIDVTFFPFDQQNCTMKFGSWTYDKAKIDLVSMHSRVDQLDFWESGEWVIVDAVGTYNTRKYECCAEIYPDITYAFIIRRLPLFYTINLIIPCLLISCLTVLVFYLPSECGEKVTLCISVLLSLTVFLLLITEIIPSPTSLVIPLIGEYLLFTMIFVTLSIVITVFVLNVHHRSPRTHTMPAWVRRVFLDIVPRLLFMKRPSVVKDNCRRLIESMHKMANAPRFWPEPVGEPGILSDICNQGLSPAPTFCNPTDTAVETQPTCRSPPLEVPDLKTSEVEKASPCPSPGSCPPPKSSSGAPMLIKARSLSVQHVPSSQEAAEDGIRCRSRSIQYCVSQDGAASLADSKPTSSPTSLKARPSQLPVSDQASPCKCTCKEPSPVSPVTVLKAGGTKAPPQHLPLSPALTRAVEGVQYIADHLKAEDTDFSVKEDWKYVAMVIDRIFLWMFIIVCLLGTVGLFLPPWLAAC
Neuronal acetylcholine receptor; alpha4/beta2, sequence (P12390 whole entry): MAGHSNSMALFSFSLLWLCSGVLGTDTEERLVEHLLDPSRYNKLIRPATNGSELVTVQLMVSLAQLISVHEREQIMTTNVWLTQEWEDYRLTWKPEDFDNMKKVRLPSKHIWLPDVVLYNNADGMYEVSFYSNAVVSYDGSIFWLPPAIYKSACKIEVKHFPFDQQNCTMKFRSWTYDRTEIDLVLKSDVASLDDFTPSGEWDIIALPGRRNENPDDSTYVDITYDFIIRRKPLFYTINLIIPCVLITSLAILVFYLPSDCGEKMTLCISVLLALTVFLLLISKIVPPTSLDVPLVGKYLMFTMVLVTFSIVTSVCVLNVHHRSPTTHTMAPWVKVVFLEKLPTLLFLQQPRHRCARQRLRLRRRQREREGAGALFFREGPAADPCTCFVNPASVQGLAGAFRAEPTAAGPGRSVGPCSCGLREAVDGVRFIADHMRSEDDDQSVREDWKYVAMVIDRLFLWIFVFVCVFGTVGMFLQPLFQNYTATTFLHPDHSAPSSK

tsA201 [11] = assay: Displacement of [3H]methyllycaconitine from chimeric alpha-7nAChR W149Y mutant/5HT3A receptor W149Y mutant in tsA201 cells; format: cell-based; conditions: Homo sapiens; procedure, shortened: as §1
[12] = Antagonist activity at human alpha-7 nAChR Y188A mutant coexpressed with human Ric3 in tsA201 cells by FMP assay; format: functional, cell-based
[13] = molecular target: T3, 5-hydroxytryptamine receptor 3A (Homo sapiens, UniProt P46098); assay: Displacement of [3H]GR65630 from human 5HT3A receptor in HEK293 cells; format: cell-based
T3 sequence (P46098 whole entry): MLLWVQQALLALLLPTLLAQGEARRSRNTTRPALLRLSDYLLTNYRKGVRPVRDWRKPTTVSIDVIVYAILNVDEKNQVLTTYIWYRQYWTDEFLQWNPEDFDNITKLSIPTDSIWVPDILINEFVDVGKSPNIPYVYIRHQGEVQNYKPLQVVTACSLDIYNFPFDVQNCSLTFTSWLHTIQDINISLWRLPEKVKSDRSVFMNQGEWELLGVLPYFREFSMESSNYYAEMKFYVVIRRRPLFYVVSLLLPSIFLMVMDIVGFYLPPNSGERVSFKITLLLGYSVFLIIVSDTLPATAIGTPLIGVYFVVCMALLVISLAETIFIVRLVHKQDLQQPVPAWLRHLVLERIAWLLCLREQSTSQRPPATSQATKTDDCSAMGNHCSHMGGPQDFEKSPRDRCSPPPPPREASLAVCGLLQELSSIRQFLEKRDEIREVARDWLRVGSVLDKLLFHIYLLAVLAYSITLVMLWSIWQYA

cells = format: functional, cell-based; conditions: Homo sapiens, HEK293
[14] = molecular target: Neuronal acetylcholine receptor; alpha4/beta4 (Rattus norvegicus, UniProt P09483+P12392); assay: Displacement of [3H]epibatidine from recombinant rat alpha-4-beta-4 nAChr in HEK293 cell line; format: cell-based
Neuronal acetylcholine receptor; alpha4/beta4, sequence (P09483 whole entry): as the sequence (P09483 whole entry) above
Neuronal acetylcholine receptor; alpha4/beta4, sequence (P12392 whole entry): as the sequence (P12392 whole entry) above

[15] = molecular target: T2, Neuronal acetylcholine receptor; alpha3/beta4; assay: Antagonist activity at rat alpha3beta4 nAChR expressed in HEK293 cells by FMP assay; format: functional, cell-based, Homo sapiens; conditions: read-out: IC50
[16] = Displacement of [3H]methyllycaconitine from chimeric alpha-7nAChR D197A mutant/5HT3A receptor in tsA201 cells; format: cell-based, Homo sapiens; procedure, shortened: as §1
[17] = molecular target: T4, Glycine receptor subunit alpha-1 (Homo sapiens, UniProt P23415); assay: Antagonist activity at human glycine alpha-1 receptor in HEK293 cells by FMP assay; format: functional, cell-based
T4 sequence (P23415 whole entry): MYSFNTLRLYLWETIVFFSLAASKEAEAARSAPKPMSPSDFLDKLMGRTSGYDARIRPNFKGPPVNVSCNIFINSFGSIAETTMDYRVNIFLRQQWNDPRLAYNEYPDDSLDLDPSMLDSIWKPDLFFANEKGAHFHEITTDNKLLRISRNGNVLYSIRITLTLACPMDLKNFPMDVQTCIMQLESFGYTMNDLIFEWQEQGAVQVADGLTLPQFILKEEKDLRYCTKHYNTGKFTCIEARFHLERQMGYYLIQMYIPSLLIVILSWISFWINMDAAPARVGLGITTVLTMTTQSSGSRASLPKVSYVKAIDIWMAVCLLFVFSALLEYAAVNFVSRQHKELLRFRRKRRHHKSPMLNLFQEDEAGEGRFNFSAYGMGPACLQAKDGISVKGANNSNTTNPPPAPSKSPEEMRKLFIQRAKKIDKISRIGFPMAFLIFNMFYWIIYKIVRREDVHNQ

[18] = Displacement of [3H]methyllycaconitine from chimeric alpha7nAChR W55Y mutant/5HT3A receptor in tsA201 cells; format: cell-based, Homo sapiens; procedure, shortened: as §1
[19] = Antagonist activity at human alpha-7 nAChR Y195A mutant coexpressed with human Ric3 in tsA201 cells by FMP assay; format: functional, cell-based
[20] = Displacement of [3H]methyllycaconitine from chimeric alpha-7nAChR Y195F mutant/5HT3A receptor in tsA201 cells; format: cell-based, Homo sapiens; procedure, shortened: as §1
[21] = molecular target: T3, 5-hydroxytryptamine receptor 3A; assay: Antagonist activity at human 5HT3A receptor expressed in HEK293 cells by FMP assay; format: functional, cell-based; conditions: read-out: IC50
tsA201 [22] = assay: Displacement of [3H]methyllycaconitine from chimeric alpha-7nAChR W55A/Y195A mutant /5HT3A receptor in tsA201 cells; format: cell-based; conditions: Homo sapiens; procedure, shortened: as §1
[23] = Displacement of [3H]methyllycaconitine from chimeric alpha-7nAChR S148A mutant /5HT3A receptor in tsA201 cells; format: cell-based, Homo sapiens; procedure, shortened: as §1
tsA201 [24] = assay: Displacement of [3H]methyllycaconitine from chimeric alpha-7nAChR W149A mutant/5HT3A receptor in tsA201 cells; format: cell-based; conditions: Homo sapiens; procedure, shortened: as §1
[25] = Displacement of [3H]methyllycaconitine from chimeric alpha-7nAChR Y168A mutant/5HT3A receptor in tsA201 cells; format: cell-based, Homo sapiens; procedure, shortened: as §1
tsA201 [26] = assay: Displacement of [3H]methyllycaconitine from chimeric alpha-7nAChR Y188A mutant/5-HT3A receptor in tsA201 cells; format: cell-based; conditions: Homo sapiens; procedure, shortened: as §1
[27] = Displacement of [3H]methyllycaconitine from chimeric alpha-7nAChR W55A mutant /5HT3A receptor in tsA201 cells; format: cell-based, Homo sapiens; procedure, shortened: as §1
[28] = Antagonist activity at human alpha7 nAChR W149Y mutant co-expressed with human Ric3 in tsA201 cells by FMP assay; format: functional, cell-based
[29] = Displacement of [3H]methyllycaconitine from chimeric alpha-7nAChR S150A mutant/5HT3A receptor in tsA201 cells; format: cell-based, Homo sapiens; procedure, shortened: as §1
[30] = Displacement of [3H]methyllycaconitine from chimeric alpha7nAChR K145A mutant/5HT3A receptor in tsA201 cells; format: cell-based, Homo sapiens; procedure, shortened: as §1
tsA201 [31] = assay: Displacement of [3H]methyllycaconitine from chimeric alpha-7nAChR Y93A mutant/5HT3A receptor in tsA201 cells; format: cell-based; conditions: Homo sapiens; procedure, shortened: as §1
[32] = molecular target: T1, Neuronal acetylcholine receptor subunit alpha-7; assay: Displacement of [3H]methyllycaconitine from human alpha-7 in tsA201 cells coexpressed with 5HT3A receptor; format: cell-based
Target sequence in this assay (P36544 whole entry): as the sequence (P36544 whole entry) above

[33] = molecular target: T1, Neuronal acetylcholine receptor subunit alpha-7; assay: Antagonist activity at human alpha-7 nAChR in tsA201 cells coexpressed with Ric3 by FMP assay; format: functional, cell-based
Target sequence in this assay (P36544 whole entry): as above

C1=CC([N+]23CC[C@@H]4[C@@H]5[C@@H]6[C@@H](OCC=C(C2)[C@@H]6C[C@@H]43)N2c3ccccc3[C@@]34CC[N+]6(C7C=CCCC7)CC7=CCO[C@H]([C@@H]([C@H]23)[C@H]7C[C@@H]46)N5c2ccccc2)CCC1.[Br-].[Br-] (stereo partly drawn)
Ki [1]: 4.9 µM
pKi [1]: 5.31
Ki [2]: 1.3 µM
pKi [2]: 5.89
Ki [3]: 0.84 µM
pKi [3]: 6.07
Ki ([4]; read-out: Ki): 0.59 µM
Ki ([4]; read-out: pKi (converted)): 0.631 µM
Ki [5]: 0.66 µM
pKi [5]: 6.18
Ki [6]: 30 µM
IC50 [7]: 3 µM and 2.95 µM
IC50 ([8]; read-out: IC50): 3.7 µM
IC50 ([8]; read-out: pIC50 (converted)): 3.72 µM
Ki [9]: 0.724 µM
pKi [9]: 6.14
pKi ([10]; hek293): < 4
Ki ([10]; read-out: Ki): > 100 µM
Activity (tsA201 [11]): inactive
IC50 ([12]; read-out: IC50): 5.3 µM
IC50 ([12]; read-out: pIC50 (converted)): 5.13 µM
Ki [13]: 2.7 µM
IC50 (cells; read-out: IC50): > 100 µM
IC50 (cells; read-out: pIC50 (converted)): > 100 µM
Ki [14]: > 100 µM
pKi ([14]; hek293): < 4
IC50 [15]: 30 µM
Ki [16]: 1.5 µM
pKi [16]: 5.83
IC50 [17]: > 100 µM
pIC50 ([17]; hek293): < 4
Ki [18]: 0.56 µM
pKi [18]: 6.25
IC50 ([19]; read-out: IC50): 3.3 µM
IC50 ([19]; read-out: pIC50 (converted)): 3.31 µM
Ki [20]: 1.3 µM
pKi [20]: 5.89
IC50 [21]: 4.4 µM
Activity (tsA201 [22]): inactive
Ki [23]: 0.4 µM
pKi [23]: 6.4
Activity (tsA201 [24]): inactive
Ki [25]: 1.1 µM
pKi [25]: 5.96
Activity (tsA201 [26]): inactive
Ki [27]: 1.2 µM
pKi [27]: 5.93
IC50 ([28]; read-out: IC50): 2.9 µM
IC50 ([28]; read-out: pIC50 (converted)): 2.88 µM
Ki [29]: 0.55 µM
pKi [29]: 6.26
Ki [30]: 0.32 µM
pKi [30]: 6.5
Activity (tsA201 [31]): inactive
Ki ([32]; read-out: Ki): 0.72 µM
Ki ([32]; read-out: pKi (converted)): 0.794 µM
IC50 ([33]; read-out: IC50): 3 µM
IC50 ([33]; read-out: pIC50 (converted)): 3.02 µM
